What was measured:
Format in all cases: functional
Escherichia coli = experiment: Antibacterial activity was evaluated against Escherichia coli
Summary of the method: (§1)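 MIC against aerobic bacteria, measured at Bayer AG, by standard agar dilution or broth microdilution per NCCLS M7-A5 guidelines. MIC taken as lowest concentration visibly inhibiting growth after in vitro incubation, read when untreated culture growth becomes visible; expressed as log 1/C.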

Enterococcus faecalis = experiment: Antibacterial activity evaluated against Enterococcus faecalis; summary of the method: as §1
Pseudomonas aeruginosa = experiment: Antibacterial activity was evaluated against Pseudomonas aeruginosa; summary of the method: as §1
Staphylococcus aureus = experiment: Antibacterial activity was evaluated against Staphylococcus aureus; summary of the method: as §1

Row | Structure (SMILES) | Log 1/C (Escherichia coli) | Log 1/C (Enterococcus faecalis) | Log 1/C (Pseudomonas aeruginosa) | Log 1/C (Staphylococcus aureus)
1 | CN1CCC[C@@H]2CN(c3c(F)cc4c(=O)c(C(=O)O)cn(C5CC5)c4c3Cl)C[C@@H]21 | 7.15 | 6.23 | 5.32 | 6.83
2 | O=C(O)c1cn(C2CC2)c2c(Cl)c(N3C[C@@H]4CCCN[C@@H]4C3)c(F)cc2c1=O | 8.05 | 7.16 | 6.25 | 7.75
3 | CC1=C(C)n2cc(C(=O)O)c(=O)c3c(F)c(F)c(N4CCN(C5CC5)CC4)c(c32)O1 | 4.12 | 4.12 | 3.51 | 4.42
4 | O=C(O)c1c(=O)c2cc(F)c(N3C[C@@H]4CCCN[C@@H]4C3)c3c2n2c(csc12)CS3 | 7.16 | 6.54 | 5.63 | 6.86
5 | O=C(O)c1cn(C(CF)CF)c2cc(N3C[C@@H]4CCCN[C@@H]4C3)c(F)cc2c1=O | 5.61 | 5.01 | 4.11 | 5.01
6 | CN1CCN(c2c(F)cc3c(=O)c(C(=O)O)cn(CF)c3c2F)CC1 | 7.07 | 5.55 | 5.85 | 5.85
7 | O=C(O)c1cn(C2CC2)c2cc(N3CCN(C(CO)(CO)CO)CC3)c(F)cc2c1=O | 5.34 | 4.13 | 3.53 | 4.74
8 | O=C(O)c1cn2c3c(c(N4CCN(C5CC5)CC4)c(F)cc3c1=O)OC1=C2CCC1 | 4.15 | 4.75 | 3.54 | 4.75
9 | COc1c(N2CC3=C(CN(C)CC3)C2)c(F)cc2c(=O)c(C(=O)O)cn(C3CC3)c12 | 6.84 | 6.52 | 5.32 | 6.84
10 | C[C@H]1COc2c(N3C[C@H]4CCCN[C@H]4C3)c(F)cc3c(=O)c(C(=O)O)cn1c23 | 6.19 | 5.89 | 5.29 | 5.89
11 | CN1CCN(c2cc3c(c(Cl)c2F)c(=O)c(C(=O)O)cn3C2CC2)CC1 | 7.1 | 5.88 | 5.28 | 6.48
12 | CC(C)(C)N1CCN(c2cc3c(cc2F)c(=O)c(C(=O)O)cn3C2CC2)CC1 | 7.1 | 5.89 | 5.29 | 6.19
13 | O=C(O)c1cn(C2CC2)c2c(F)c(N3C[C@@H]4CCCN[C@@H]4C3)c(F)cc2c1=O | 8.02 | 6.84 | 6.23 | 7.44
14 | O=C(O)c1cn(C2CCOCC2)c2cc(N3CCNCC3)c(F)cc2c1=O | 3.77 | 4.07 | 3.47 | 4.07
15 | C=CCN1CCN(c2cc3c(cc2F)c(=O)c(C(=O)O)cn3C2CC2)CC1 | 6.82 | 5.61 | 5.31 | 6.21
16 | O=C(O)c1cn(C2CC2)c2cc(N3C(=O)C=CC3=O)c(F)cc2c1=O | 3.43 | 3.43 | 3.43 | 3.43
17 | O=C(O)c1cn(C2CC2)c2cc(N3CCN(c4ncccn4)CC3)c(F)cc2c1=O | 4.41 | 4.71 | 3.5 | 5.01
18 | CSc1cc2c(=O)c(C(=O)O)cn(C3CC3)c2c(SC)c1SC | 4.36 | 3.76 | 3.46 | 4.96
19 | O=C(O)c1cn(C2CC2)c2cc(N3C[C@H]4CCCN[C@H]4C3)c(F)cc2c1=O | 6.82 | 5.91 | 5.61 | 6.21
20 | O=C(O)c1cn(C2CC2)c2cc(N3CCN(C4CC4)CC3)c(F)cc2c1=O | 7.08 | 5.57 | 4.67 | 6.17
21 | CO/N=C/Cn1cc(C(=O)O)c(=O)c2cc(F)c(N3CCN(C)CC3)c(F)c21 | 5.29 | 3.49 | 4.39 | 4.39
22 | O=C(O)c1cn(C2CC2)c2c(Cl)c(N3C[C@H]4CCCN[C@H]4C3)c(F)cc2c1=O | 7.47 | 6.85 | 5.65 | 6.85
23 | CN1CCC[C@H]2CN(c3c(F)cc4c(=O)c(C(=O)O)cn(C5CC5)c4c3Cl)C[C@H]21 | 7.45 | 6.84 | 5.62 | 7.13
24 | C#Cc1c(N2C[C@@H]3CCCN[C@@H]3C2)c(F)cc2c(=O)c(C(=O)O)cn(C3CC3)c12 | 7.7 | 7.7 | 5.9 | 7.7

Row | Structure (SMILES) | Log 1/C (Escherichia coli) | Log 1/C (Enterococcus faecalis) | Log 1/C (Pseudomonas aeruginosa) | Log 1/C (Staphylococcus aureus)
25 | O=C(O)c1cn(C2CC2)c2c([N+](=O)[O-])c(N3CCOCC3)c(F)cc2c1=O | 5.58 | 4.67 | 3.77 | 5.58
26 | CN1Cc2csc3c(C(=O)O)c(=O)c4cc(F)c(N5CCNCC5)c1c4n23 | 7.11 | 6.49 | 5.89 | 6.81
27 | O=C(O)c1cn(C2C[C@@H]2F)c2c(Cl)c(N3C[C@H]4CCCN[C@H]4C3)ccc2c1=O (some centres not stated) | 7.13 | 6.51 | 5.61 | 6.51
28 | CN1CCN(c2c(F)cc3c(=O)c(C(=O)O)cn4c3c2OC(C(C)(C)C)=C4)CC1 | 4.44 | 4.14 | 3.53 | 3.84
29 | O=C(O)c1cn(C2CC2)c2c(F)c(N3Cc4cccnc4C3)c(F)cc2c1=O | 6.53 | 7.73 | 5.02 | 7.44
30 | CC(C)(C)n1cc(C(=O)O)c(=O)c2cc(F)c(N3CCNCC3)cc21 | 7.06 | 6.44 | 6.14 | 6.44
31 | C[C@H]1COc2c(N3C[C@@H]4CCCN[C@@H]4C3)c(F)cc3c(=O)c(C(=O)O)cn1c23 | 6.8 | 6.19 | 5.59 | 6.19
32 | O=C(O)c1cn(C2CC2)c2cc(N3CCN(c4ccncc4)CC3)c(F)cc2c1=O | 5.91 | 4.71 | 3.5 | 5.61
33 | CC(=O)N1CCC[C@H]2CN(c3c(F)cc4c(=O)c(C(=O)O)cn(C5CC5)c4c3Cl)C[C@H]21 | 5.35 | 5.65 | 3.84 | 5.95
34 | O=C(O)c1cn(C2CC2)c2cc(N3C[C@@H]4CCCN[C@@H]4C3)c(F)cc2c1=O | 7.12 | 6.21 | 5.92 | 7.12
35 | O=C(O)c1cn(C2CC2)c2c(Cl)c(N3CCCCC3)c(F)cc2c1=O | 6.46 | 6.79 | 5.26 | 7.42
36 | O=C(O)c1cn(C2CC2)c2c(F)c(N3C[C@H]4CCCN[C@H]4C3)c(F)cc2c1=O | 7.45 | 6.53 | 5.63 | 6.84
37 | O=C(O)c1cn(C2CC2)c2c(F)c(N3C[C@@H]4OCCN[C@@H]4C3)c(F)c(Br)c2c1=O | 6.58 | 5.37 | 4.47 | 6.27
38 | O=C(O)c1cn2c3c(c(N4CCNCC4)c(F)cc3c1=O)OC=C2COCc1ccccc1 | 3.55 | 4.15 | 3.55 | 4.15
39 | O=C(O)c1cn(C2CC2)c2c(F)c(N3C4CCC3CC4)c(F)cc2c1=O | 5.86 | 5.26 | 4.35 | 5.86
40 | O=C(O)c1cn(-c2ccc(F)cc2F)c2nc(N3C[C@@H]4CCCN[C@@H]4C3)c(F)cc2c1=O | 7.5 | 6 | 5.09 | 6.59
41 | C#CCN1CCN(c2c(F)cc3c(=O)c(C(=O)O)cn(C4CC4)c3c2Cl)CC1 | 6.83 | 5.61 | 5.01 | 6.21
42 | CN1CCN(c2nc3c(cc2Cl)c(=O)c(C(=O)O)cn3C2CC2)CC1 | 6.77 | 4.35 | 4.96 | 4.96
43 | CC1CN(c2c(F)cc3c(=O)c(C(=O)O)cn(C4CC4)c3c2Cl)CC(C)N1 (configuration not stated) | 7.16 | 5.93 | 5.63 | 6.54
44 | N[C@@]12C=CC=CC1CN(c1c(F)cc3c(=O)c(C(=O)O)cn([C@@H]4C[C@@H]4F)c3c1Cl)C2 (some centres not stated) | 8.06 | 7.16 | 6.56 | 8.06
45 | CCOc1c(F)cc2c(=O)c(C(=O)O)cn(C(C)(C)CF)c2c1Cl | 4.35 | 4.05 | 3.45 | 4.95
46 | CO/N=C/Cn1cc(C(=O)O)c(=O)c2cc(F)c(N3C[C@@H]4CCCN(C)[C@@H]4C3)c(F)c21 | 5.62 | 4.42 | 4.42 | 5.62
47 | CNn1cc(C(=O)O)c(=O)c2cc(F)c(N3CCN(C)CC3)cc21 [AMIFLOXACIN] | 6.75 | 4.92 | 5.83 | 5.52
48 | O=C(O)c1cn(C2CC2)c2cc(N3CCNCC3)c(F)cc2c1=O [CIPROFLOXACIN] | 7.66 | 6.16 | 6.77 | 6.16
